Results as given in ChEMBL document CHEMBL5674881, “The therapeutic properties of resminostat for hepatocellular carcinoma” (2018).
The source made the active and inactive calls.

What was measured:
[1] = test system: Hep 3B2; experiment: Anti-proliferative activity against human Hep3B cells assessed as reduction in cell viability at 80 nM incubated for 24 hrs in presence of SC1 by Fluoro Fire-Blue ProViaTox assay relative to control; assay type: functional, cell-based
[2] = test system: Hep 3B2; experiment: Anti-proliferative activity against human Hep3B cells assessed as decrease in leptin mRNA level at 80 nM incubated for 24 hrs in presence of SGBS CM by qRT-PCR analysis; assay type: functional, cell-based
[3] = test system: HepG2; experiment: Anti-proliferative activity against human HepG2 cells assessed as reduced cell proliferation at 80 nM incubated for 24 hrs by Fluoro Fire-Blue ProViaTox assay; assay type: functional, cell-based
[4] = test system: Hep 3B2; experiment: Downregulation of ZFP64 mRNA expression in human Hep3B cells at 80 nM incubated for 24 hrs in presence of 17-AAG by qRT-PCR analysis
[5] = test system: Hep 3B2; experiment: Anti-proliferative activity against human Hep3B cells assessed as increase in p27 mRNA expression at 80 nM incubated for 24 hrs in presence of SGBS CM by qRT-PCR analysis; assay type: functional, cell-based
[6] = test system: Hep 3B2; experiment: Anti-proliferative activity against human Hep3B cells assessed as increase in cleaved Caspase 8 level at 80 nM incubated for 24 hrs in presence of SGBS CM by Tetraplex-Assay Kit analysis; assay type: functional, cell-based
In short: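 Hep3B seeded at 20000 cells/well overnight, then treated with 30% differentiated SGBS conditioned medium with or without resminostat 80 nM for 24 h. Tetraplex caspase substrate buffer added during treatment for real-time cleavage read-out: Caspase 3/7 at Ex 535/Em 620 nm, Caspase 8 at Ex 490/Em 525 nm, Caspase 9 at Ex 370/Em 450 nm. Compared with controls or between treatments; n = 3.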

[7] = test system: Hep 3B2; experiment: Anti-proliferative activity against human Hep3B cells assessed as decrease in TNF-alpha mRNA level at 80 nM incubated for 24 hrs in presence of SGBS CM by qRT-PCR analysis; assay type: functional, cell-based
[8] = test system: Hep 3B2; experiment: Anti-proliferative activity against human Hep3B cells assessed as reduced cell proliferation at 80 nM incubated for 24 hrs by Fluoro Fire-Blue ProViaTox assay; assay type: functional, cell-based
[9] = test system: HepG2; experiment: Anti-proliferative activity against human HepG2 cells assessed as reduced cell proliferation at 80 nM incubated for 24 hrs in presence of SGBS CM by Fluoro Fire-Blue ProViaTox assay; assay type: functional, cell-based
[10] = test system: Huh-7; experiment: Effect on human Huh-7 cells assessed as reduction in HDAC1 mRNA level at 80 nM incubated for 24 hrs by qRT-PCR analysis; assay type: functional, cell-based
In short: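 HepG2 (EMEM) and Huh7 (DMEM) cells, both with 10% FBS, treated with 30% differentiated-SGBS conditioned medium with or without 80 nM drug. HDAC1 RNA given as fold change versus untreated cells or between treatments (n = 3).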

[11] = test system: Hep 3B2; experiment: Upregulation of BAX expression in human Hep3B cells at 80 nM incubated for 24 hrs by qRT-PCR analysis; assay type: functional, cell-based
In short: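 RNA levels of BCL-2, BIM, BAX and BAD measured in Hep3B cells after 24 h with 80 nM drug. Triplicates, three independent experiments, t-test.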

[12] = test system: Hep 3B2; experiment: Anti-proliferative activity against human Hep3B cells assessed as reduced cell proliferation at 80 nM incubated for 24 hrs in presence of SGBS CM by Fluoro Fire-Blue ProViaTox assay; assay type: functional, cell-based
[13] = test system: Huh-7; experiment: Anti-proliferative activity against human Huh-7 cells assessed as reduced cell proliferation at 80 nM incubated for 24 hrs in presence of SGBS CM by Fluoro Fire-Blue ProViaTox assay; assay type: functional, cell-based
[14] = test system: Hep 3B2; experiment: Anti-proliferative activity against human Hep3B cells assessed as increase in Caspase 3 expression at 80 nM incubated for 24 hrs by qRT-PCR analysis; assay type: functional, cell-based
[15] = test system: Hep 3B2; experiment: Anti-proliferative activity against human Hep3B cells assessed as increase in expression at 80 nM incubated for 24 hrs by qRT-PCR analysis
[16] = test system: Hep 3B2; experiment: Effect on human Hep3B cells assessed as reduction in HDAC3 mRNA level at 80 nM incubated for 24 hrs in presence of SGBS CM by qRT-PCR analysis; assay type: functional, cell-based
In short: (§1)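 Hep3B cells exposed to 30% conditioned medium from differentiated SGBS adipocytes, with or without 80 nM drug. HDAC1, 2 and 3 RNA given as fold change versus untreated cells or between treatments.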

[17] = test system: Hep 3B2; experiment: Anti-proliferative activity against human Hep3B cells assessed as increase in BAX mRNA level at 80 nM incubated for 24 hrs by qRT-PCR analysis; assay type: functional, cell-based
[18] = test system: Hep 3B2; experiment: Anti-proliferative activity against human Hep3B cells assessed as increase in BIM mRNA level at 80 nM incubated for 24 hrs by qRT-PCR analysis; assay type: functional, cell-based
[19] = test system: Hep 3B2; experiment: Anti-proliferative activity against human Hep3B cells assessed as reduction in cell viability at 80 nM incubated for 24 hrs in presence of doxorubicin by Fluoro Fire-Blue ProViaTox assay relative to control; assay type: functional, cell-based
[20] = test system: Hep 3B2; experiment: Effect on human Hep3B cells assessed as reduction in HDAC2 mRNA level at 80 nM incubated for 24 hrs in presence of SGBS CM by qRT-PCR analysis; assay type: functional, cell-based; in short: as §1
[21] = test system: Hep 3B2; experiment: Downregulation of HSP90 mRNA expression in human Hep3B cells at 80 nM incubated for 24 hrs in presence of 17-AAG by qRT-PCR analysis; assay type: functional, cell-based
[22] = test system: Hep 3B2; experiment: Effect on human Hep3B cells assessed as reduction in HDAC1 mRNA level at 80 nM incubated for 24 hrs by qRT-PCR analysis; assay type: functional, cell-based
In short: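 RNA levels of HDAC1 and HDAC2 measured in Hep3B cells after 24 h with 80 nM drug, 17-AAG (50 nM) or the combination (n = 3). Cells grown in EMEM with 10% FBS at 37°C, 5% CO2.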

[23] = test system: Hep 3B2; experiment: Effect on human Hep3B cells assessed as reduction in HDAC1 mRNA level at 80 nM incubated for 24 hrs in presence of SGBS CM by qRT-PCR analysis; assay type: functional, cell-based; in short: as §1
[24] = test system: Hep 3B2; experiment: Downregulation of EZH2 expression in human Hep3B cells at 80 nM incubated for 24 hrs in presence of GSK343 by qRT-PCR analysis; assay type: functional, cell-based
[25] = test system: Hep 3B2; experiment: Anti-proliferative activity against human Hep3B cells assessed as increase in IL-10 mRNA level at 80 nM incubated for 24 hrs in presence of SGBS CM by qRT-PCR analysis; assay type: functional, cell-based
[26] = test system: Hep 3B2; experiment: Anti-proliferative activity against human Hep3B cells assessed as reduction in cell viability at 80 nM measured after 24 hrs in presence of 17-AAG by Fluoro Fire-Blue ProViaTox assay; details: Hep 3B2, time 24.0 hrs

Measured: Activity

CN(C)Cc1ccc(S(=O)(=O)n2ccc(/C=C/C(=O)NO)c2)cc1 [RESMINOSTAT]
active: [1] | [2] | [3] | [4] | [5] | [6] | [7] | [8] | [9] | [10] | [11] | [12] | [13] | [14] | [15] | [16] | [17] | [18] | [19] | [20] | [21] | [22] | [23] | [24] | [25] | [26]
